Measured values from the array DNA melting data of Ke et al. (doi:10.1101/2024.01.08.574731).

What was measured:
[1] = folding enthalpy; higher = less favourable; fluorescence melt of hairpins on a sequencing array, two-state fit; details: sodium 0.088 M
Method in brief: (§1)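 With Cy3 and quencher oligos annealed, library hairpins on a sequenced MiSeq flow cell were imaged for Cy3 fluorescence in 50 mM Na-HEPES pH 8.0, 25 mM NaCl, in 2.5 °C steps up to 60 °C. Melting temperature and folding enthalpy were derived from bootstrapped two-state fits of signals normalised to pre-quench Cy3 and to control constructs. Four replicates were combined by inverse variance, with fitted temperatures raised by 9.35 °C to match UV melts.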

[2] = melting temperature; fluorescence melt of hairpins on a sequencing array, two-state fit, raised by 9.35 °C to match UV melts; details: sodium 0.088 M
Method in brief: as §1

Sequence | folding enthalpy [1] [kcal/mol] | Tm [2] [°C]
GACGATACGAAAGTAGTC (((..(((....)))))) | -17 | 36.1
GACGATCCGAAAGGAGTC (((..(((....)))))) | -22.1 | 39.8
GACGCAGGAAACCACGTC ((((..(....)..)))) | -16.3 | 34.9
GACGCAGGAAACTACGTC ((((.((....)).)))) | -26.6 | 43.5
GACGCAGGAAACTGCATC ((.((((....)))).)) | -13.5 | 36.2
GACGCCGAAAGGCAAGTC ((((((....)))..))) | -19.7 | 48.9
GACGCCGAAAGGCACGTC ((((((....)))..))) | -13.4 | 48.5
GACGCCGAAAGGCCGTC ((((((....))).))) | -18.7 | 61.4
GACGCCGGAAACAGCGCC (.(((.(....).))).) | -17.8 | 31.8
GACGCCGGAAACAGCGTC (((((.(....).))))) | -35.9 | 54.8
GACGCCGGAAACGGCGCC (.(((((....))))).) | -10.5 | 56.9
GACGCTGGAAACAGCGCC (.(((((....))))).) | -12.4 | 53
GACGCTGGAAACGGTGTC (((.(.(....).).))) | -28.9 | 42.1
GACGGAGCGAAAGCTGTC (((..(((....)))))) | -18.9 | 41.8
GACGGCGAAAGCCAGTC ((((((....))).))) | -22.7 | 60.2
GACGGCGAAAGCCCTGTC ((((((....)))..))) | -13.6 | 38.6
GACGGCGAAAGCCGGGTC ((((((....)))..))) | -11.3 | 68.2
GACGGCGAAAGCCGGTC ((((((....))).))) | -11.6 | 64
GACGGCGAAAGCCTAGTC ((((((....)))..))) | -16.7 | 47.4
GACGGCGAAAGCCTCGTC ((((((....)))..))) | -13.1 | 56.4
GACGGCGGAAACGCTGTC (((.(((....))).))) | -37.5 | 64.7
GACGGGCGAAAGCCGGTC (((.(((....))).))) | -25.9 | 65.5
GACGGGGAAACCCGTC ((((((....)))))) | -37.9 | 68

Sequence | folding enthalpy [1] [kcal/mol] | Tm [2] [°C]
GACGGGGGAAACCCCGCC (.(((((....))))).) | -12.5 | 50.5
GACGGGGGAAACCCTGTC (((.(((....))).))) | -37.1 | 54.4
GACGGTGGAAACACCATC ((.((((....)))).)) | -16.2 | 36.5
GACGGTGGAAACACTGTC (((.(((....))).))) | -45.8 | 52.1
GACGTACGAAAGTAAGTC (((.(((....))).))) | -29.2 | 50.6
GACGTCACGAAAGTGGTC (((..(((....)))))) | -15 | 35.6
GACGTGCCGAAAGGCGTC (((..(((....)))))) | -13.3 | 46.8
GACGTGCGAAAGCAAGTC (((.(((....))).))) | -31.5 | 60.5
GACGTGGGAAACCACGTC (((((((....))))))) | -37.1 | 68.8
GACGTGGGAAACTACGTC (((((.(....).))))) | -38.4 | 52.5
GACGTTGGAAACAATGTC (((.(((....))).))) | -37.3 | 48.4
GACTAAGGAAACTTAGCC (.(((((....))))).) | -20.4 | 31.3
GACTACCCGAAAGGGGTC (((..(((....)))))) | -11.3 | 38.3
GACTACGAAAGTATAGTC ((((((....)))..))) | -23.3 | 36.8
GACTACGAAAGTATGGTC ((((((....)))..))) | -19.5 | 34.4
GACTACGAAAGTATTGTC ((((((....)))..))) | -15.2 | 29.6
GACTACGGAAACGTAGTC (((((((....))))))) | -37.8 | 61.4
GACTATGGAAACATAGCC (.(((((....))))).) | -22.6 | 35.7
GACTCACGAAAGTGGGTC (((.(((....))).))) | -41.1 | 57.6
GACTCAGAAATGAGTC ((((((....)))))) | -35.9 | 54.5
GACTCAGGAAACTGAATC ((.((((....)))).)) | -16.3 | 27.7
GACTCAGGAAACTGAGCC (.(((((....))))).) | -16.5 | 43.6
GACTCCCGAAAGGGCGTC (((.(((....))).))) | -27.3 | 53.5

Sequence | folding enthalpy [1] [kcal/mol] | Tm [2] [°C]
GACTCCCGAAAGGGGTC (((.(((....)))))) | -24.9 | 50.8
GACTCCGAAAGGACAGTC ((((((....)))..))) | -19.2 | 37.9
GACTCCGAAAGGACGTC ((((((....))).))) | -30.8 | 49.9
GACTCCGGAAACGGAACC (..((((....))))..) | -8.88 | 26.1
GACTCCGGAAACGGGGTC (((.(((....))).))) | -38 | 57.2
GACTCGCGAAAGCGCGTC (((.(((....))).))) | -23.6 | 55.9
GACTCGGAAACGAGTC ((((((....)))))) | -32.8 | 66.4
GACTCGGGAAACCGAGCC (.(((((....))))).) | -17 | 47.8
GACTCTGGAAACAGAGCC (.(((((....))))).) | -18.3 | 43
GACTCTGGAAACAGAGTC (((((((....))))))) | -34.3 | 63.9
GACTGAGGAAACTTAGTC ((((.((....)).)))) | -26.3 | 39.4
GACTGCGAAAGCAACGTC ((((((....)))..))) | -15.2 | 38.8
GACTGCGAAAGCACTGTC ((((((....)))..))) | -12.8 | 39.9
GACTGCGAAAGCATTGTC ((((((....)))..))) | -10.4 | 42
GACTGGACGAAAGTCGTC (((..(((....)))))) | -12.4 | 46.8
GACTGGGAAACCAGTC ((((((....)))))) | -35.1 | 60.1
GACTGGGGAAACCCAGCC (.(((((....))))).) | -15.4 | 44.7
GACTGGGGAAACCTAGTC ((((.((....)).)))) | -32.8 | 47.8
GACTGTACGAAAGTAGTC (((..(((....)))))) | -28.8 | 36.9
GACTGTCCGAAAGGAGTC (((..(((....)))))) | -14.6 | 36.1
GACTGTGGAAACACAGTC (((((((....))))))) | -37.5 | 66.5
GACTGTGGAAACATAGTC ((((.((....)).)))) | -28.5 | 45.2
GACTTAACGAAAGTTGTC (((..(((....)))))) | -16.8 | 32.2

Sequence | folding enthalpy [1] [kcal/mol] | Tm [2] [°C]
GACTTACCGAAAGGTGTC (((..(((....)))))) | -16.4 | 36.3
GACTTACGAAAGTACGTC (((.(((....))).))) | -33.2 | 44.3
GACTTAGAAATAAGTC ((((((....)))))) | -30 | 43.8
GACTTAGGAAACTAAGTC (((((((....))))))) | -37.3 | 53.8
GACTTAGGAAACTAGGTC (((.(((....))).))) | -32.1 | 36.8
GACTTAGGAAACTGAGTC ((((.((....)).)))) | -36.1 | 41.2
GACTTCCCGAAAGGGGTC (((..(((....)))))) | -10.5 | 34
GACTTCGGAAACGAGGTC (((.(((....))).))) | -35.9 | 49.9
GACTTGCGAAAGCAGTC (((.(((....)))))) | -17.4 | 51.9
GACTTGCGAAAGCATGTC (((.(((....))).))) | -25.2 | 55.8
GACTTGGCGAAAGCCGTC (((..(((....)))))) | -7.4 | 48.4
GACTTGGGAAACCGAGTC ((((.((....)).)))) | -45.3 | 49.5
GACTTTGGAAACAAAGTC (((((((....))))))) | -44.5 | 57.8
GAGAAAGAAATTTCTC ((((((....)))))) | -18.8 | 36.4
GAGAAAGGAAACTTTCTC (((((((....))))))) | -39.2 | 50.8
GAGAACGAAAGTTAGCTC ((((((....)))..))) | -10 | 24.5
GAGAACGAAAGTTCACTC ((((((....)))..))) | -17.2 | 44.3
GAGAAGGGAAACCTTCCC (.(((((....))))).) | -15.9 | 34.6
GAGAAGGGAAACTTTCTC (((((.(....).))))) | -22.7 | 31.8
GAGAATGGAAACATTTTC ((.((((....)))).)) | -14.8 | 29.4
GAGACCCCGAAAGGGCTC (((..(((....)))))) | -22.6 | 47.2
GAGACCGAAAGGTACTC ((((((....))).))) | -17.5 | 43.3
